ChEMBL document CHEMBL1153361, “Synthesis and in vitro characterization of radioiodinatable benzodiazepines selective for type 1 and type 2 cholecystokinin receptors” (J Med Chem, 2009)
Active and inactive are the calls of the source. No cut-off for these calls is given here.

Legend:
[1] = target: T1, Gastrin/cholecystokinin type B receptor (Homo sapiens) (UniProt P32239); experiment: Antagonist activity at human CCK2 receptor expressed in CHO cells assessed as inhibition of CCK8-stimulated intracellular calcium response preincubated for 100 seconds before CCK8 challenge; format: functional, cell-based
T1 sequence (whole entry): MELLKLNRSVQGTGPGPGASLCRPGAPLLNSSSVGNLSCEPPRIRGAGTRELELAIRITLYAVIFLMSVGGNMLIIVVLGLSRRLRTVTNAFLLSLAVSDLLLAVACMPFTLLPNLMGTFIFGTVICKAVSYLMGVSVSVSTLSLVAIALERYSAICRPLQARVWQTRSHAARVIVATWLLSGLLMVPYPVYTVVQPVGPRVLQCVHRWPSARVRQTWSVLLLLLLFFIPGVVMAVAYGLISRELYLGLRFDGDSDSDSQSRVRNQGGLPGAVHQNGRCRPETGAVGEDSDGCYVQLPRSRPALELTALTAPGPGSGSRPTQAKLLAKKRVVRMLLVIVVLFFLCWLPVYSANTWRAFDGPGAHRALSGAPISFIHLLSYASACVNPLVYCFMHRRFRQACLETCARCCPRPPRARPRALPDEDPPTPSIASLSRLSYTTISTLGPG
Summary of the method: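 Fura-2 AM-loaded (5 μM, 30 min, 37 °C) CHO cells stably expressing human receptor, about 2 million per measurement. Cells were pre-incubated 100 s with increasing ligand concentrations, then stimulated with CCK-8 (final 10^-9 M) at 37 °C. Ratiometric read-out with excitation at 340/380 nm and emission at 520 nm, collected over 300 s. Means of 3 independent experiments.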

[2] = target: T1, Gastrin/cholecystokinin type B receptor (Homo sapiens); experiment: (§1) Displacement of [125I](R)-1-(3-iodophenyl)-3-(1-methyl-2-oxo-5-phenyl-2,3-dihydro-1Hbenzo[e][1,4]diazepin-3-yl)urea from human CCK2 receptor expressed in CHO cells by gamma spectrometry; format: cell-based; conditions: tested as the 125I-labelled form
Summary of the method: (§2)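 Homologous competition in membranes (5–10 µg protein) from CHO cells expressing human receptor. 10 pM radioligand (about 20,000 cpm) plus cold ligand 0–1 µM in KRH with 0.2% BSA and 0.01% soybean trypsin inhibitor, 1 h at room temperature. Filtration, gamma counting. Ki fitted by LIGAND nonlinear least squares. Duplicate/triplicate, ≥3 independent experiments.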

[3] = target: T1, Gastrin/cholecystokinin type B receptor (Homo sapiens); experiment: Agonist activity at human CCK2 receptor expressed in CHO cells assessed as stimulation of intracellular calcium response; format: functional, cell-based
Summary of the method: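 CHO cells stably expressing human receptor, detached non-enzymatically, loaded with 5 μM Fura-2 AM for 30 min at 37 °C in serum-free Ham's F12. About 2 million cells per measurement were stimulated with test ligand (10 pM to 10 μM) at 37 °C. Fluorescence was read with excitation at 340/380 nm and emission at 520 nm over 300 s. Three independent experiments.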

[4] = target: T1, Gastrin/cholecystokinin type B receptor (Homo sapiens); experiment: Induction of receptor internalization in YFP-tagged human CCK2 receptor expressed in CHO cells at 100 nM after 90 mins; format: cell-based
Summary of the method: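 CHO cells stably expressing YFP-tagged receptor, grown ≥48 h on coverslips, bound with 100 nM ligand at 4 °C for 90 min in PBS with 0.08 mM CaCl2 and 0.1 mM MgCl2. After washing, cells were warmed to 37 °C for varying times, fixed in 2% paraformaldehyde, and imaged by confocal microscopy for surface versus internal YFP (ex 488, em >505 nm).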

[5] = target: T1, Gastrin/cholecystokinin type B receptor (Homo sapiens); experiment: Binding affinity to CCK2 receptor in human gastrointestinal stromal tumor in presence of CCK1 antagonist L364718; conditions: tested as the 125I-labelled form
[6] = target: T1, Gastrin/cholecystokinin type B receptor (Homo sapiens); experiment: Displacement of [125I]CCK from CCK2 receptor in human muscular layer of gall bladder assessed as binding density per mg of tissue by autoradiography; format: tissue-based; conditions: tested as the 125I-labelled form
[7] = target: T1, Gastrin/cholecystokinin type B receptor (Homo sapiens); experiment: Displacement of [125I]CCK from CCK2 receptor in human medullary thyroid carcinoma assessed as binding density per mg of tissue by autoradiography; conditions: tested as the 125I-labelled form
[8] = target: T1, Gastrin/cholecystokinin type B receptor (Homo sapiens); experiment: Binding affinity to CCK2 receptor in human gastrointestinal stromal tumor in presence of (R)-1-(3-iodophenyl)-3-(1-methyl-2-oxo-5-phenyl-2,3-dihydro-1Hbenzo[e][1,4]diazepin-3-yl)urea; conditions: tested as the 125I-labelled form
[9] = target: T1, Gastrin/cholecystokinin type B receptor (Homo sapiens); experiment: Binding affinity to CCK2 receptor in human gastrointestinal stromal tumor in presence of CCK8; conditions: tested as the 125I-labelled form
[10] = target: T2, Gastrin/cholecystokinin type B receptor (Homo sapiens, UniProt P32239); experiment: as §1; format: cell-based; summary of the method: as §2
T2 sequence (P32239 whole entry): T1 sequence (whole entry)

[11] = target: T3, Cholecystokinin receptor type A (Homo sapiens, UniProt P32238); experiment: Binding affinity to human CCK1 receptor expressed in CHO cell membrane by saturation binding assay; format: cell membranes
T3 sequence (P32238 whole entry): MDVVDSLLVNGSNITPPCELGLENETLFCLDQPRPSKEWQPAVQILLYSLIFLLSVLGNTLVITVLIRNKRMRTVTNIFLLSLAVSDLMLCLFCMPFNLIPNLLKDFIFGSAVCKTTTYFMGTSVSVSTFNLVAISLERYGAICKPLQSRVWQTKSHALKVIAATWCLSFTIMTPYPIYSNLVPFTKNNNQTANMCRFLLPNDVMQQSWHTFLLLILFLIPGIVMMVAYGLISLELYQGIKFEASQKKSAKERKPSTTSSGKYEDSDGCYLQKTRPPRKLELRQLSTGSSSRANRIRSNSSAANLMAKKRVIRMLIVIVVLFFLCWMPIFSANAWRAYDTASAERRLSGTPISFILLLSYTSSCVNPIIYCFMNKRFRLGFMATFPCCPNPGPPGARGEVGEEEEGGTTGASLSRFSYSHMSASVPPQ
Summary of the method: (§3)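 Membranes (5–10 µg protein) from CHO cells stably expressing human CCK1 or CCK2 receptor, incubated with increasing radioligand in KRH pH 7.4 with 0.2% BSA and 0.01% soybean trypsin inhibitor, 1 h at room temperature. Nonspecific binding taken with 1 µM cold homolog. Filtration, gamma counting. Kd and Bmax fitted in LIGAND.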

[12] = target: T3, Cholecystokinin receptor type A; experiment: biochemical
[13] = target: T2, Gastrin/cholecystokinin type B receptor; experiment: Binding affinity to human CCK2 receptor expressed in CHO cell membrane by saturation binding assay; format: cell membranes; summary of the method: as §3

Row | SMILES | Activity [1] | Activity [2] | Activity [3] | Ki [10] | Ki [12] | other results
1 | CN1C(=O)[C@@H](NC(=O)Nc2cccc(I)c2)N=C(c2ccccc2)c2ccccc21 | Dose-dependent effect | Dose-dependent effect | inactive |  |  | 
2 | CN1C(=O)[C@H](NC(=O)Nc2cccc(I)c2)N=C(c2ccccc2)c2ccccc21 | Dose-dependent effect | Dose-dependent effect | inactive |  |  | Activity [4]: Active; Activity [5]: inactive; Activity (disintegrations/minute) [6]: 970; Activity (disintegrations/minute) [7]: 602; Activity [8]: inactive; Activity [9]: inactive
3 | CN1C(=O)[C@@H](NC(=O)Nc2cccc([125I])c2)N=C(c2ccccc2)c2ccccc21 |  |  |  | 1 nM | 174 nM | Kd [11]: 1.15 nM
4 | CN1C(=O)[C@H](NC(=O)Nc2cccc([125I])c2)N=C(c2ccccc2)c2ccccc21 |  |  |  | 537 nM | 3.72 nM | Kd [13]: 2.95 nM
